Here are results for three compounds from ChEMBL document CHEMBL4346653, “A2B Adenosine Receptor Antagonists with Picomolar Potency” (J Med Chem, 2019).

The target of assay [1] is T1, Adenosine receptor A3 (Mus musculus) (UniProt Q61618).
T1 sequence (whole entry): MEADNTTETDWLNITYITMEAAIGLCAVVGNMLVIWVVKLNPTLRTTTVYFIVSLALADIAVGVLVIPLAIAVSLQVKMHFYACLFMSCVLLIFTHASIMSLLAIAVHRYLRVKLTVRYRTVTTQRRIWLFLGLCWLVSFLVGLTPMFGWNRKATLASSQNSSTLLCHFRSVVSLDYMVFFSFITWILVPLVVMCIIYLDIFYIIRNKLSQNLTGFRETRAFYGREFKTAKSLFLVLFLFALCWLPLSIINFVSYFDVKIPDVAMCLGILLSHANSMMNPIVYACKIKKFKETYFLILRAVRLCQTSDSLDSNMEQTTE
As to the kind of experiment: Displacement of [3H]NECA from recombinant mouse A3 adenosine receptor expressed in CHO cell membranes at 1 uM measured after 180 mins in presence of adenosine deaminase by liquid scintillation counting method relative to control.

Assay [2] is filed under the species Homo sapiens. As to the kind of experiment: Selectivity index, ratio of Ki for displacement of [3H]CCPA from recombinant human A1 adenosine receptor expressed in CHO cell membranes to Ki for displacement of [3H]PSB-603 from recombinant human A2B adenosine receptor expressed in CHO cell membranes. For orientation: Loss of bound radioactivity is the signal in a displacement assay; it reports binding, not function.

In another assay the target is T2, Adenosine receptor A2b (Homo sapiens, UniProt P29275).
T2 sequence (P29275 whole entry): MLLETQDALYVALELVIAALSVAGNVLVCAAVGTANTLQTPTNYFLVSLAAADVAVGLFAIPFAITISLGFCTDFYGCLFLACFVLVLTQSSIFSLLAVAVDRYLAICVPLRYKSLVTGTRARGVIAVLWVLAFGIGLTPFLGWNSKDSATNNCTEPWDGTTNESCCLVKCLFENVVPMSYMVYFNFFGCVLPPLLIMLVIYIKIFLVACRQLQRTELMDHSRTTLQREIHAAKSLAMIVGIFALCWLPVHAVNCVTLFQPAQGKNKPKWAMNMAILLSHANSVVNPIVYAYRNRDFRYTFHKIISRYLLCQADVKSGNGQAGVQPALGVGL
The assay can be described thus: Displacement of [3H]PSB-603 from recombinant human A2B adenosine receptor expressed in CHO cell membranes measured after 75 mins in presence of adenosine deaminase by liquid scintillation counting method. A digest of the protocol:
(§1)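 Competition binding on membranes of cells recombinantly expressing the human receptor (CHO or HEK cells), with tritiated radioligand per subtype: [3H]PSB-603 for A2B, [3H]MSX-2 for A2A, [3H]CCPA for A1, [3H]PSB-11 for A3. Ki ± SEM from n = 3, some from extrapolated curves. Weak binders are reported as % inhibition of radioligand binding at 1 μM.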

Assay [3] addresses T3, Adenosine receptor A1 (Homo sapiens) (UniProt P30542).
T3 sequence (whole entry): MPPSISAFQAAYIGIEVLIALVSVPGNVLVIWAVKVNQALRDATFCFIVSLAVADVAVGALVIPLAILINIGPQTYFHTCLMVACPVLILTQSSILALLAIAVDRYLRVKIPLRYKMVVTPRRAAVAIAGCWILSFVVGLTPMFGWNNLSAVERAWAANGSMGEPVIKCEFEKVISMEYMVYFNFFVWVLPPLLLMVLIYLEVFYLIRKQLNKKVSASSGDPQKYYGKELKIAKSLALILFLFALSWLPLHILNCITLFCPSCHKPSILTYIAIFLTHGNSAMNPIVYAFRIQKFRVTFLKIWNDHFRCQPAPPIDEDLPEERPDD
As to the kind of experiment: Displacement of [3H]CCPA from recombinant human A1 adenosine receptor expressed in CHO cell membranes at 1 uM measured after 90 mins in presence of adenosine deaminase by liquid scintillation counting method relative to control. A digest of the protocol:
(§2)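 Single-point competition binding at human AR subtype membranes, each against its own tritiated radioligand. The test compound is given at 1 μM, and the result is reported as percent inhibition of radioligand binding. The radioligand-specific footnotes give n = 3.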

Assay [4] is filed under the species Homo sapiens. The assay can be described thus: Selectivity index, ratio of Ki for displacement of [3H]PSB-11 from recombinant human A3 adenosine receptor expressed in CHO cell membranes to Ki for displacement of [3H]PSB-603 from recombinant human A2B adenosine receptor expressed in CHO cell membranes.
In assay [5] the target is T4, Adenosine receptor A3 (Homo sapiens) (UniProt P0DMS8).
T4 sequence (whole entry): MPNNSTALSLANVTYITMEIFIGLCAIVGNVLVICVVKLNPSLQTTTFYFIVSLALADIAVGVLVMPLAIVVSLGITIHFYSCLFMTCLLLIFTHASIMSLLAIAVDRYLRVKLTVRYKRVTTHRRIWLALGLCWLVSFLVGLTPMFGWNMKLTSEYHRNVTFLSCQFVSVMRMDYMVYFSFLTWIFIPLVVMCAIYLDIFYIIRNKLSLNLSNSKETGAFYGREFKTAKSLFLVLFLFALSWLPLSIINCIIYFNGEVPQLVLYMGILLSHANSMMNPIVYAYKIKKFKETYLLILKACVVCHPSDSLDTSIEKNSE
As to the kind of experiment: Displacement of [3H]PSB-11 from recombinant human A3 adenosine receptor expressed in CHO cell membranes at 1 uM measured after 45 mins in presence of adenosine deaminase by liquid scintillation counting method relative to control. A digest of the protocol: as §2

For assay [6], the species on record is Homo sapiens. As to the kind of experiment: Selectivity index, ratio of Ki for displacement of [3H]MSX-2 from recombinant human A2A adenosine receptor expressed in CHO cell membranes to Ki for displacement of [3H]PSB-603 from recombinant human A2B adenosine receptor expressed in CHO cell membranes.
Assay [7] addresses T5, Adenosine receptor A2b (Homo sapiens) (UniProt P29275).
T5 sequence (whole entry): T2 sequence (P29275 whole entry)
The assay can be described thus: Competitive antagonist activity at recombinant human A2B adenosine receptor expressed in CHO cells assessed as reduction in NECA-induced […] cAMP accumulation preincubated for 10 mins followed by NECA stimulation for 15 mins […] and measured after 15 mins. The format is functional, cell-based. In general terms: Changes in cAMP serve as a functional read-out for many G protein-coupled receptors.

The target of another assay is T6, Adenosine receptor A1 (Homo sapiens, UniProt P30542).
T6 sequence (P30542 whole entry): T3 sequence (whole entry)
The assay can be described thus: Displacement of [3H]CCPA from recombinant human A1 adenosine receptor expressed in CHO cell membranes measured after 90 mins in presence of adenosine deaminase by liquid scintillation counting method. The procedure, abridged:
as §1

The target of assay [8] is T7, Adenosine receptor A2a (Homo sapiens, UniProt P29274). The assay can be described thus: Displacement of [3H]MSX-2 from recombinant human A2A adenosine receptor expressed in CHO cell membranes measured after 30 mins in presence of adenosine deaminase by liquid scintillation counting method. A digest of the protocol: as §1
T7 sequence (P29274 whole entry): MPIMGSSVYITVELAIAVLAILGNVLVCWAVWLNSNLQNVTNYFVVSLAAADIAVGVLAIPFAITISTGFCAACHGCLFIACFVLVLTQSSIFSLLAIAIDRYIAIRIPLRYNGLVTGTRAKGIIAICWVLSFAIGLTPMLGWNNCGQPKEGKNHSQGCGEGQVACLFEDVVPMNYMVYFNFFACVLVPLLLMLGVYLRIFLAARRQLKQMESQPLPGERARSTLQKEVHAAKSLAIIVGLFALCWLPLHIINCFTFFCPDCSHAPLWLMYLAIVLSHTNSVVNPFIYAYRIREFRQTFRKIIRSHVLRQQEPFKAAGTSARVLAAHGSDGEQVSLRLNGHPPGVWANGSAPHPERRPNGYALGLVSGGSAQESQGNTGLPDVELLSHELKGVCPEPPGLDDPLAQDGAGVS
For assay [9], the target named is T7, Adenosine receptor A2a. As to the kind of experiment: Displacement of [3H]MSX-2 from recombinant human A2A adenosine receptor expressed in CHO cell membranes at 1 uM measured after 30 mins in presence of adenosine deaminase by liquid scintillation counting method relative to control. The procedure, abridged: as §2
The target in assay [10] is T8, Adenosine receptor A3 (Homo sapiens, UniProt P0DMS8).
T8 sequence (P0DMS8 whole entry): T4 sequence (whole entry)
The assay can be described thus: Displacement of [3H]PSB-11 from recombinant human A3 adenosine receptor expressed in CHO cell membranes measured after 45 mins in presence of adenosine deaminase by liquid scintillation counting method. The procedure, abridged:
as §1

In assay [11] the target is T9, Adenosine receptor A3 (Mus musculus, UniProt Q61618).
T9 sequence (Q61618 whole entry): T1 sequence (whole entry)
The assay can be described thus: Displacement of [3H]NECA from recombinant mouse A3 adenosine receptor expressed in CHO cell membranes measured after 180 mins in presence of adenosine deaminase by liquid scintillation counting method.

Consider `CCCn1c(=O)[nH]c2nc(-c3ccc(S(=O)(=O)N4CCN(c5cccc(F)c5)CC4)cc3)[nH]c2c1=O`, for which the inhibition in assay [1] was -2%; in assay [3], 34%; in assay [5], 44%; on Adenosine receptor A2a [9] it was 38%. The Ratio Ki in the assay listed under Homo sapiens [2], in the assay filed under Homo sapiens [4] and in the assay filed under Homo sapiens [6] was > 1580 each time. In addition, the Ki was 0.632 nM on Adenosine receptor A2b; > 1000 nM on Adenosine receptor A1; > 1000 nM at Adenosine receptor A2a [8]; > 1000 nM on Adenosine receptor A3 [10]; > 1000 nM at Adenosine receptor A3 [11]. For the same compound, the Kb in assay [7] was 0.167 nM.

Turning to `CCCn1c(=O)c2[nH]c(-c3ccc(S(=O)(=O)N4CCN(c5ccc(Cl)cc5)CC4)cc3)nc2n(C)c1=O`, the inhibition is -0.833% in assay [1], 22% in assay [3], 39% in assay [5] and 33% on Adenosine receptor A2a [9]. For the same compound, the Ratio Ki in the assay listed under Homo sapiens [2], in the assay listed under Homo sapiens [4] and in the assay filed under Homo sapiens [6] was > 520 in each case. For the same compound, the Ki on Adenosine receptor A2b was 1.91 nM; at Adenosine receptor A1 it was > 1000 nM; on Adenosine receptor A2a [8], > 1000 nM; at Adenosine receptor A3 [10], > 1000 nM; on Adenosine receptor A3 [11], > 1000 nM. In addition, the Kb in [7] is 1.61 nM.

In the case of `CCCn1c(=O)[nH]c2nc(-c3ccc(S(=O)(=O)N4CCN(c5ccc(Br)cc5)CC4)cc3)[nH]c2c1=O`, the inhibition was found to be 8% in [1], 13% in [3], 29% in assay [5] and 33% on Adenosine receptor A2a [9]. Besides, the Ratio Ki in the assay listed under Homo sapiens [2], in the assay filed under Homo sapiens [4] and in the assay listed under Homo sapiens [6] was > 12000 each time. For the same compound, the inhibitory constant (Ki) on Adenosine receptor A2b is 0.0835 nM; at Adenosine receptor A1, > 1000 nM; at Adenosine receptor A2a [8], > 1000 nM; at Adenosine receptor A3 [10] it was > 1000 nM; on Adenosine receptor A3 [11] it was > 1000 nM. Further, the Kb in assay [7] is 0.0598 nM.

As usually defined, the inhibition is the change of the read-out against control, counted positive when it falls. For orientation: Ki means a measure of affinity in units of concentration, obtained from inhibition or displacement. By Kb is commonly meant the equilibrium dissociation constant of an antagonist, usually derived from a functional assay.
